Test results: ChEMBL document CHEMBL1154138, “Antioxidant C-glucosylxanthones from the leaves of Arrabidaea patellifera” (J Nat Prod, 2008)

Key:
[1] = system: Radical scavenging activity; assay: Antioxidant activity assessed as ratio of drug concentration to DPPH concentration causing 50% DPPH radical scavenging activity […]; type: functional
[2] = Antioxidant activity assessed as protection against peroxyl radical-induced alkaline phosphatase oxidation by fluorimetric assay; type: functional
Procedure, shortened: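 Microplate assay on pure compounds measuring protection of alkaline phosphatase (ALP) against peroxyl radical-induced loss of activity. EC50 is the antioxidant concentration that protects ALP to 50% from this loss, reported as pEC50.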

Plasmodium falciparum = assay: Antiplasmodial activity against chloroquine-sensitive Plasmodium falciparum 3D7 by [3H]hypoxanthine incorporation assay; type: functional, organism-based

Row | SMILES | Ratio [1] | EC50 [2] [µM] | IC50 (Plasmodium falciparum) [µM]
1 | O=C(/C=C/c1ccccc1)O[C@@H]1[C@@H](O)[C@H](c2c(O)cc3oc4cc(O)c(O)cc4c(=O)c3c2O)O[C@H](CO)[C@H]1O | 0.16 | 0.98 | 
2 | O=C(/C=C/c1ccc(O)cc1)O[C@@H]1[C@@H](O)[C@H](c2c(O)cc3oc4cc(O)c(O)cc4c(=O)c3c2O)O[C@H](CO)[C@H]1O | 0.16 | 0.83 | 18.1
3 | O=c1c(O)c(-c2ccc(O)c(O)c2)oc2cc(O)cc(O)c12 [QUERCETIN] | 0.092 | 1 | 
4 | O=C(/C=C/c1ccc(O)cc1)OC[C@H]1O[C@@H](c2c(O)cc3oc4cc(O)c(O)cc4c(=O)c3c2O)[C@H](O)[C@@H](O)[C@@H]1O | 0.23 | 1.48 | > 38.2
5 | O=C(O[C@@H]1[C@@H](O)[C@H](c2c(O)cc3oc4cc(O)c(O)cc4c(=O)c3c2O)O[C@H](CO)[C@H]1O)c1ccc(O)cc1 | 0.11 | 0.98 | 26.5
6 | O=c1c2cc(O)c(O)cc2oc2cc(O)c([C@@H]3O[C@H](CO)[C@@H](O)[C@H](O)[C@H]3O)c(O)c12 [MANGIFERIN] | 0.12 | 1.26 | 23.8
7 | O=C(/C=C/c1ccc(O)c(O)c1)O[C@@H]1[C@@H](O)[C@H](c2c(O)cc3oc4cc(O)c(O)cc4c(=O)c3c2O)O[C@H](CO)[C@H]1O | 0.1 | 1.18 | 
